ChEMBL document CHEMBL2331342, “Synthesis, in vitro antiplatelet activity and molecular modelling studies of 10-substituted 2-(1-piperazinyl)pyrimido[1,2-a]benzimidazol-4(10H)-ones” (Eur J Med Chem, 2013)

Legend:
Format in all cases: functional, cell-free
[1] = Antiplatelet activity against collagen A23187-induced platelet aggregation in human plasma preincubated for 2 mins before addition of inducer by turbidimetric method
Summary of the method: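 Human PRP from citrated blood of healthy volunteers (9:1 with 130 mM trisodium citrate, spun 100 g 30 min). Preincubated with compound or DMSO 37 °C 2 min, then A23187 added (final 20.0 μM). Born turbidimetric aggregometry; light transmission at 3 min. At least five concentrations; IC50 from inhibition–concentration curve versus solvent control, mean ±SD of at least five platelet batches.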

[2] = Antiplatelet activity against collagen collagen-induced platelet aggregation in human plasma preincubated for 2 mins before addition of inducer by turbidimetric method
Summary of the method: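 Platelet-rich plasma prepared from healthy volunteers' blood in 130 mM trisodium citrate (9:1), centrifuged 100 g, 30 min. After 2 min at 37 °C with compound or DMSO, bovine tendon collagen added (final 5.0 μg/mL). Born turbidimetric method, light transmission at 3 min. IC50 derived from inhibition–concentration curve (≥5 concentrations) relative to solvent control; mean ±SD, ≥5 platelet batches.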

[3] = Antiplatelet activity against collagen ADP-induced platelet aggregation in human plasma preincubated for 2 mins before addition of inducer by turbidimetric method
Summary of the method: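 Citrated PRP (blood:130 mM trisodium citrate 9:1, centrifuged 100 g for 30 min) from healthy human donors. Compound or DMSO preincubation at 37 °C for 2 min before ADP (final 5.0 μM). Turbidimetric (Born) read of light transmission after 3 min. IC50 from ≥5-concentration inhibition curve against solvent control; mean ±SD over at least five platelet batches.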

Row | Compound | IC50 [1] [µM] | IC50 [2] [µM] | IC50 [3] [µM]
1 | O=c1cc(N2CCNCC2)nc2oc3ccc(Cl)cc3n12 | 13 | 8.8 | 3.6
2 | O=c1cc(N2CCNCC2)nc2n(Cc3ccccc3)c3ccccc3n12 | 143 | 27 | 90
3 | CC(c1ccccc1)n1c2ccccc2n2c(=O)cc(N3CCNCC3)nc12 (stereo not drawn) | 175 | 172 | 163
4 | O=c1cc(N2CCNCC2)nc2n(CCc3ccccc3)c3ccccc3n12 | 75 | 15 | 53
5 | CSCn1c2ccccc2n2c(=O)cc(N3CCNCC3)nc12 | 60 | 31 | 26
6 | O=c1cc(N2CCNCC2)nc2n(Cc3ccccn3)c3ccccc3n12 | 38 | 30 | 19
7 | O=c1cc(N2CCNCC2)nc2n(Cc3cccnc3)c3ccccc3n12 | 23 | 9 | 15
8 | O=c1cc(N2CCNCC2)nc2n(Cc3ccncc3)c3ccccc3n12 | 32 | 21 | 15
9 | COc1c(C)cnc(Cn2c3ccccc3n3c(=O)cc(N4CCNCC4)nc23)c1C | 56 | 49 | 33
10 | CN(C)CCn1c2ccccc2n2c(=O)cc(N3CCNCC3)nc12 | 41 | 8 | 36
11 | CCN(CC)CCn1c2ccccc2n2c(=O)cc(N3CCNCC3)nc12 | 13 | 13 | 16
12 | O=c1cc(N2CCNCC2)nc2n(CCN3CCCC3)c3ccccc3n12 | 42 | 28 | 16
13 | O=c1cc(N2CCNCC2)nc2n(CCN3CCOCC3)c3ccccc3n12 | 11 | 15 | 12
14 | CCN(CC)c1cc(=O)n2c3ccccc3n(CC)c2n1 | > 1000 | 75 | > 1000
15 | CCN(CC)c1cc(=O)nc2n(CC)c3ccccc3n12 | 415 | 75 | > 1000
16 | CCn1c2ccccc2n2c(=O)cc(N3CCNCC3)nc12 | 206 | 55 | 127
17 | CCCn1c2ccccc2n2c(=O)cc(N3CCNCC3)nc12 | 50 | 50 | 62
18 | CC(C)n1c2ccccc2n2c(=O)cc(N3CCNCC3)nc12 | 142 | 77 | 116
19 | CC(=O)Oc1ccccc1C(=O)O [ASPIRIN] | > 1000 | 183 | > 1000
20 | O=C1CCc2cc(OCCCCc3nnnn3C3CCCCC3)ccc2N1 [CILOSTAZOL] | 109 | 40 | 73
21 | Cc1[nH]c(=O)c(C#N)cc1-c1ccncc1 [MILRINONE] | 14 | 12 | 11
